# In ChEMBL document CHEMBL4014344, “Discovery of the Soluble Guanylate Cyclase Stimulator Vericiguat (BAY 1021189) for the Treatment of Chronic Heart Failure” (J Med Chem, 2017):
# pIC50: −log10 of the molar value. The source made the active and inactive calls. The rule behind the calls is not given here.
# Legend:
# Rattus norvegicus [1] = test: Antihypertensive activity in L-NAME-treated renin transgenic rat co-expressing RenTG(mRRen2)27 assessed as reduction in systolic blood pressure increase at 3 to 10 mg/kg, administered qd via oral gavage up to 21 days; format: functional, organism-based
# Method in brief: (§1)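 Male RenTG(mRRen2)27 rats, 8 weeks old, given L-NAME in drinking water (50 mg/L) throughout. Randomised to placebo (2 mL/kg qd, n = 20) or 3 and 10 mg/kg/day po by gavage qd (n = 15 per group). Tail-cuff blood pressure on day 0, 7, 14 and 21. Plasma taken at day 22 end. Unpaired t test, mean ± SEM.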
# Cytochrome P450 1A2 = target: T1, Cytochrome P450 1A2 (Homo sapiens, UniProt P05177); test: Inhibition of human liver microsomes CYP1A2 using phenacetin as substrate; format: ADME
# T1 sequence (P05177 whole entry): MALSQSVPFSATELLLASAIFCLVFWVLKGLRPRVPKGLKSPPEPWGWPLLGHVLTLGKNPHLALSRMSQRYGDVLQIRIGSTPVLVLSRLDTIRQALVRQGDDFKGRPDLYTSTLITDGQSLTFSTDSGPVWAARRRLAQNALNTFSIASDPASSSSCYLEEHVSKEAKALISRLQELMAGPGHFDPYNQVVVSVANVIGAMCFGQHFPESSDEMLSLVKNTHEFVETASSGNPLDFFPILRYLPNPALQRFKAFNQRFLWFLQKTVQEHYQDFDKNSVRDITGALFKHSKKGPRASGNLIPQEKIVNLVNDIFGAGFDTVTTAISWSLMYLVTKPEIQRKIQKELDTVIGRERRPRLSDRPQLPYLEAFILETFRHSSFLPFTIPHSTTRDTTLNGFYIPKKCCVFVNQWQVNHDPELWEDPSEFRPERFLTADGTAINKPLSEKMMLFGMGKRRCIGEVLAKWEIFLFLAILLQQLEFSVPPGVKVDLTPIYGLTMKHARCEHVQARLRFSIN
# Cytochrome P450 3A4 [2] = target: T2, Cytochrome P450 3A4 (Homo sapiens, UniProt P08684); test: Inhibition of human liver microsomes CYP3A4 using testosterone as substrate preincubated with compound followed by substrate addition; format: ADME
# T2 sequence (P08684 whole entry): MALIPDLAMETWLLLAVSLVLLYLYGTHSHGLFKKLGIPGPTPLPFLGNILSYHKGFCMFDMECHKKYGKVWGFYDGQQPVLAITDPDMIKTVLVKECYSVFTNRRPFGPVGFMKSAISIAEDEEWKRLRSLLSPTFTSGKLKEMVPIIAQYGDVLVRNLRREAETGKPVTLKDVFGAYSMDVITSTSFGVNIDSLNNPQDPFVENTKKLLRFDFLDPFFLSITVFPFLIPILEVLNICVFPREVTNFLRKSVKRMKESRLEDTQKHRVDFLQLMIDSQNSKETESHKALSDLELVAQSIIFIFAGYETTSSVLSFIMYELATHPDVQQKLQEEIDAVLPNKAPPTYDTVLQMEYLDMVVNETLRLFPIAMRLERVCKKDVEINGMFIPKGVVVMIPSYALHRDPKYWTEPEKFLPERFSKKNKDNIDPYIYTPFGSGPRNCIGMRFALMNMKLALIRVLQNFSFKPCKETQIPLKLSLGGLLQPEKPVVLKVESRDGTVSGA
# Rattus norvegicus [3] = test: Antihypertensive activity in L-NAME-treated renin transgenic rat co-expressing RenTG(mRRen2)27 assessed as reduction in Kim-1 expression at 3 to 10 mg/kg administered qd via oral gavage up to 21 days; format: functional, organism-based; method in brief: as §1
# Heart [4] = test: Cardiotoxicity in Wistar rat assessed as effect on contractility administered for 20 mins; format: toxicity, tissue-based
# Method in brief: (§2)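 Male Wistar rats (200−250 g) anesthetized with Narcoren 100 mg/kg ip. Excised heart Langendorff-perfused at constant flow 10 mL/min with Krebs−Henseleit buffer gassed with 95% O2/5% CO2. Values expressed as relative change from baseline before compound application.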
# Heart [5] = test: Cardiotoxicity in Wistar rat assessed as effect on heart rate administered for 20 mins; format: toxicity, tissue-based; method in brief: as §2
# Rattus norvegicus [6] = test: Antihypertensive activity in L-NAME-treated renin transgenic rat co-expressing RenTG(mRRen2)27 assessed as reduction in heart hypertrophy in left ventricle administered qd via oral gavage up to 21 days; format: functional
# Method in brief: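 Renin transgenic RenTG(mRRen2)27 male rats, 8 weeks old, on L-NAME drinking water (50 mg/L). Dosed by gavage qd with placebo (n = 20) or 3 or 10 mg/kg/day (n = 15 each). At day 22 animals were anesthetized and sacrificed, and left and right ventricles were dissected and weighed for hypertrophy. Unpaired t test versus placebo.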
# Rattus norvegicus [7] = test: Effect on mortality in L-NAME-treated renin transgenic rat co-expressing RenTG(mRRen2)27 assessed as increase in survival rate administered qd via oral gavage up to 21 days; format: functional
# Method in brief: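 L-NAME (50 mg/L, drinking water) treated male RenTG(mRRen2)27 rats aged 8 weeks. Placebo (n = 20) or 3 or 10 mg/kg/day by oral gavage qd (n = 15/group). Survival checked on days 1, 8, 15 and at study end (day 22).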
# [8] = Drug metabolism in human hepatocytes assessed as CYP-mediated (2S,3S,4S,5R,6R)-6-(6-amino-2-(5-fluoro-1-(2-fluorobenzyl)-1H-pyrazolo[3,4-b]pyridin-3-yl)-5-(methoxycarbonylamino)pyrimidin-4-ylamino)-3,4,5-trihydroxytetrahydro-2H-pyran-2-carboxylic acid metabolite formation; format: ADME, cell-based
# Cytochrome P450 3A4 [9] = target: T2, Cytochrome P450 3A4; test: Inhibition of human liver microsomes CYP3A4 using midazolam as substrate preincubated with compound followed by substrate addition; format: ADME
# Rattus norvegicus [10] = test: Effect on mortality in L-NAME-treated renin transgenic rat co-expressing RenTG(mRRen2)27 assessed as survival rate at 10 mg/kg administered qd via oral gavage up to 21 days (reference value: 25%); format: functional; conditions: 504 h
# Saphenous artery [11] = test: Vasorelaxant activity in normal Chinchilla rabbit saphenous artery ring administered at the beginning of the last resting period of 28 mins; format: functional; conditions: Oryctolagus cuniculus
# Saphenous artery [12] = test: Inhibition of phenylephrine-induced contractions in Chinchilla rabbit saphenous artery rings administered at the beginning of the last resting period of 28 mins; format: functional; conditions: Oryctolagus cuniculus
smiles,measurement,setting,value
COC(=O)Nc1c(N)nc(-c2nn(Cc3ccccc3F)c3ncc(F)cc23)nc1N [VERICIGUAT],Activity,Rattus norvegicus [1],Active
same,pIC50,Cytochrome P450 1A2,< 4.30
same,pIC50,Cytochrome P450 3A4 [2],< 4.30
same,Activity,Rattus norvegicus [3],Active
same,Activity,Heart [4],Non-Toxic
same,Activity,Heart [5],Non-Toxic
same,Activity,Rattus norvegicus [6],Dose-dependent effect
same,Activity,Rattus norvegicus [7],Dose-dependent effect
same,Drug metabolism,[8],Metabolite_Detected
same,pIC50,Cytochrome P450 3A4 [9],< 4.30
same,survival at 10 mg/kg,Rattus norvegicus [10],90%
same,pIC50,Saphenous artery [11],8.25
same,pIC50,Saphenous artery [12],6.10
